Experimental data pooled from the literature.
Target: Serine/threonine-protein kinase mTOR (MTOR, Homo sapiens, UniProt P42345)

Compound	effect on	action	method	tested at	endpoint	value
Nc1ncnc2occ(-c3ccc(NC(=O)Nc4cc(C(F)(F)F)ccc4F)cc3)c12	enzyme activity	inhibitor		20 µM	remaining activity	74%
COc1cc2ncnc(Nc3ccc(Oc4ccccc4)c(C)c3C)c2cc1OC	enzyme activity	inhibitor		1 µM	inhibition	0%
C=CC(=O)Nc1cc(Nc2nccc(Nc3cc(Cl)c(F)cc3C(C)(C)O)n2)c(OC)cc1N1CC[C@@H](N(C)C)C1	enzyme activity	inhibitor		1 µM	inhibition	6%
CCCS(=O)(=O)Nc1ccc(F)c(C(=O)c2c[nH]c3ncc(-c4ccc(Cl)cc4)cc23)c1F	enzyme activity	inhibitor		1 µM	inhibition	< 10%
CC(C)(C)c1nc(-c2cccc(NS(=O)(=O)c3c(F)cccc3F)c2F)c(-c2ccnc(N)n2)s1	enzyme activity	inhibitor	radiometric	1 µM	remaining activity	99%
CS(=O)(=O)Nc1cccc(-c2csc(NC(=O)CSc3nc4nccnc4c(=O)n3CCc3ccccc3)n2)c1	enzyme activity	inhibitor		10 µM	inhibition	1%
Cc1cnc(NC2CCOCC2)nc1-n1cnc(C(=O)NC(CN)c2cc(F)cc(Cl)c2)c1 (centres unmarked)	enzyme activity	inhibitor	radiometric	1 µM	remaining activity	82%
Cc1noc([C@H]2C[C@@H](c3ccc(C(F)(F)F)cc3)CN(C(=O)N3CCS(=O)(=O)C3)C2)n1	cell-free assay		competition with immobilised ligand	1 µM	remaining binding	92%
CCCOc1ccc(OC)c(F)c1C(=O)c1ccc(C(=O)N[C@@H]2CNC[C@H]2NC(=O)c2ccc3[nH]ncc3c2)cc1	enzyme activity	inhibitor		10 µM	remaining activity	86%
COCCOc1nc(-c2ccc(Cl)nc2)nc2c1CN(C(=O)c1ncn3ccccc13)CC2	cell-free assay		competition with immobilised ligand	0.1 µM	remaining binding	97%
CNCc1ccc(-c2cc(-c3nc(-c4ccc(S(=O)(=O)C(C)C)cc4)cnc3N)on2)cc1	enzyme activity	inhibitor		2 µM	inhibition	37%
CNC(=O)Nc1ccc2c(c1)[C@@]1(CC2)OC(=O)N(CC(=O)N(Cc2ccc(F)cc2)[C@@H](C)C(F)(F)F)C1=O	cell-free assay		competition with immobilised ligand	1 µM	remaining binding	100%
Cc1ccc(C(=O)NCc2ccsc2)cc1C#Cc1cn(C(C)C)c2ncnc(N)c12	enzyme activity	inhibitor		1 µM	activity vs control	105%
CS(=O)(=O)NCC[C@H](NC(=O)c1cncc2c1cnn2-c1ccc(F)cc1)c1ccnc(S(C)(=O)=O)c1	cell-free assay		competition with immobilised ligand	1 µM	remaining binding	88%
O=C(CSc1nc2nccnc2c(=O)n1CCc1ccccc1)Nc1ccccc1	enzyme activity	inhibitor		10 µM	inhibition	31%
N[C@@H]1CCN(c2nccc(-c3cnn4ncccc34)n2)C1	binding			1 µM	remaining binding	99%
COc1ccc2c(c1)O[C@@H](c1ccc(OC)c(OC)c1)C[C@H]2NC(=O)C1(c2ccc3c(c2)OC(F)(F)O3)CC1	cell-free assay		competition with immobilised ligand	1 µM	remaining binding	100%
